The values that follow come from ChEMBL document CHEMBL4017495, “Identification and Characterization of the First Selective Y4 Receptor Positive Allosteric Modulator” (J Med Chem, 2017).

One may read the Emax as the size of the effect at its maximum, as opposed to the concentration needed. As usually defined, the pKb is the Kb on a negative log10 scale, so that one unit is a factor of ten. As a reminder, the EC50 is the concentration that produces a half-maximal response.

Assay [1] addresses T1, Neuropeptide Y receptor type 4 (Homo sapiens, UniProt P50391). The note with it: 30 uM.
Assay [2] concerns the target T1, Neuropeptide Y receptor type 4.
Assay [3] has the same target. The source holds these as a separate data set.
Assay [4] shares this target. As to conditions: 30 uM. This is another data set of the same source.
Assay [5] shares this target. The source holds these as a separate data set.
Assay [6] deals with T2, Neuropeptide Y receptor type 1/2 (Mus musculus) (UniProt Q04573+P97295). Description: Positive allosteric modulation of NY1/2 receptor in mouse descending colon mucosa assessed as increase in mucosal antisecretory response to peptide YY at 30 uM preincubated for 5 mins followed by pancreatic polypeptide addition after 20 mins. In short, it runs like this: (§1)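 Mouse descending colon mucosa was mounted in Ussing chambers (0.14 cm2 exposed) in oxygenated Krebs–Henseleit at 37 °C, voltage-clamped at 0 mV, with Isc recorded continuously. After a stable basal Isc (20–30 min), basolateral pretreatment was 30 μM compound or DMSO vehicle (0.3%) for 5 min. VIP (10 nM) was given for 5–10 min, then single rat PP additions (3, 10 or 30 nM). PYY (10 nM) followed 20 min later.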
T2 sequence (P97295 whole entry, looked up): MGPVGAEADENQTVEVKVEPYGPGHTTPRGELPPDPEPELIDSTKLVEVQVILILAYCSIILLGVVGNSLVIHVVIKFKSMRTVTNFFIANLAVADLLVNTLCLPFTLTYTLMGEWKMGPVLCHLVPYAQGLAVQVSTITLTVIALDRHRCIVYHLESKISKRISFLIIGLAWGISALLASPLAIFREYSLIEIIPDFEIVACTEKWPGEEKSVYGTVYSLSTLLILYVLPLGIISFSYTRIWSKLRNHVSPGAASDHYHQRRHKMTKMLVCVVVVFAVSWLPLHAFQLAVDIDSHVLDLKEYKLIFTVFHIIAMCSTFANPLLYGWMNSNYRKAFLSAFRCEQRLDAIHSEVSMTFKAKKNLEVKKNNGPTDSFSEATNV
T2 sequence (Q04573 whole entry, looked up): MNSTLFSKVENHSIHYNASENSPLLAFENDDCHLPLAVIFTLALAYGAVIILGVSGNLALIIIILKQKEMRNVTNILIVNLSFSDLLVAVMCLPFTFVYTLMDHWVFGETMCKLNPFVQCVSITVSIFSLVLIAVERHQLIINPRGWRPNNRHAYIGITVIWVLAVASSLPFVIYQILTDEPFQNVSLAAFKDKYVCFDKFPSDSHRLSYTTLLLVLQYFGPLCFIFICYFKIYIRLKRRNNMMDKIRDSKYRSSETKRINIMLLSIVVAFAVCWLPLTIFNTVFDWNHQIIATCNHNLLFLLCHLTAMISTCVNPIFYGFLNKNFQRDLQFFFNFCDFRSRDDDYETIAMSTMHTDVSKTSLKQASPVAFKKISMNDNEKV

Assay [7] has as its target T1, Neuropeptide Y receptor type 4. The source holds these as a separate data set.
For assay [8] the target is unchanged. The source holds these as a separate data set.
Assay [9] concerns the target Neuropeptide Y receptor type 4 (Mus musculus) (UniProt Q61041). Description: Agonist activity at NY4 receptor in mouse descending colon mucosa assessed as increase in mucosal antisecretory response at 30 uM incubated for 5 mins. In a few lines: as §1
Assay [10] deals with T1, Neuropeptide Y receptor type 4. As to conditions: HEK293, 30 uM.
Assay [11] has the same target. Description: Positive allosteric modulation of human C-terminal eYFP-fused human NY4 receptor expressed in African green monkey COS7 cells co-expressing delta6Galphaqi4-myr assessed as potentiation of pancreatic polypeptide-mediated Ca2+ flux treated at 20 secs post baseline detection followed by addition of pancreatic polypeptide after 140 secs by Fluo2-AM fluorescent dye based-assay. Format: functional, cell-based. In a few lines: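 COS7 cells stably co-expressing Y4R-eYFP and Δ6Gαqi4-myr were seeded overnight. They were loaded with 2.4 μM Fluo2-AM in HBSS/20 mM HEPES/[…] for 60 min at 37 °C, then kept in assay buffer. Fluorescence was read at ex 485/em 525 nm. Compound was added after a 20 s baseline and peptide at 140 s. Response was taken as x-fold over basal, normalized to the DMSO control, and fitted to an operational model of allosterism. Duplicates, at least three independent runs.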
In general terms: Calcium assays in cells follow changes in intracellular calcium, usually with a dye or a luminescent sensor.

Assay [12] has the same target. The note with it: HEK293, 30 uM. The source holds these as a separate data set.
Assay [13] shares this target. This is another data set of the same source.
For assay [14] the target is unchanged. This is another data set of the same source.
The target is the same in assay [15]. This is another data set of the same source.
Assay [16] has as its target Neuropeptide Y receptor type 4 (Mus musculus) (UniProt Q61041). The assay can be described thus: Positive allosteric modulation of NY4 receptor in mouse descending colon mucosa assessed as increase in mucosal antisecretory response to pancreatic polypeptide at 30 uM preincubated for 5 mins followed by pancreatic polypeptide addition after 20 mins. In a few lines:
as §1

Assay [17] has as its target T1, Neuropeptide Y receptor type 4. This is another data set of the same source.
For assay [18] the target is unchanged. The note with it: 30 uM. This is another data set of the same source.
Assay [19] concerns the target T2, Neuropeptide Y receptor type 1/2 (Mus musculus). Description: Positive allosteric modulation of NY1/2 receptor in mouse descending colon mucosa assessed as increase in mucosal antisecretory response to vasoactive intestinal polypeptide at 30 uM preincubated for 5 mins followed by pancreatic polypeptide addition after 20 mins. In a few lines: as §1
Assay [20] has as its target T1, Neuropeptide Y receptor type 4. The note with it: HEK293, 30 uM. This is another data set of the same source.

Active and inactive are the calls of the source. No cut-off for these calls is given here.

T1 sequence (P50391 whole entry): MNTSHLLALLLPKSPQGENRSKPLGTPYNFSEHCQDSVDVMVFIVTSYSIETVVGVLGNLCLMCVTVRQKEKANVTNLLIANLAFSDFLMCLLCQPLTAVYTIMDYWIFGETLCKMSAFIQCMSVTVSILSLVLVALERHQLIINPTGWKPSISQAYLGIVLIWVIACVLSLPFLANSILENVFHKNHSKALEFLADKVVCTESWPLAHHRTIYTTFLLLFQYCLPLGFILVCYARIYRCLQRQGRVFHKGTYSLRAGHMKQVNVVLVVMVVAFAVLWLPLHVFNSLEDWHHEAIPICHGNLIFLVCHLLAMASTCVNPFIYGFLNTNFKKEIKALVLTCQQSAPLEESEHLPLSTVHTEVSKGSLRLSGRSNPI
Neuropeptide Y receptor type 4 (Mus musculus), sequence (Q61041 whole entry): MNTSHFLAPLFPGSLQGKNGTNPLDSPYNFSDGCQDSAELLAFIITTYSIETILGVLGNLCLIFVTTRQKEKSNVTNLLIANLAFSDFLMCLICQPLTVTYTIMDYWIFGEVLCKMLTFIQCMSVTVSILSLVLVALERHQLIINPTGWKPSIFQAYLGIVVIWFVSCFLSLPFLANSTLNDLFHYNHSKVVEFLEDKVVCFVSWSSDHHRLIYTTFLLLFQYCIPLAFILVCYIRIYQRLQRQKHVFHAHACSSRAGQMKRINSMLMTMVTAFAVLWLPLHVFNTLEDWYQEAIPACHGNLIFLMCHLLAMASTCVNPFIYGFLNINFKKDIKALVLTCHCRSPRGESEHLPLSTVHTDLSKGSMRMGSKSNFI

Consider `CC(C)(C)c1ccc(OC2CCCCC2O)cc1` (stereo not given), for which the Emax was determined as 94% in [1]; 95% in assay [4]; 145% in assay [10]; 118% in assay [12]; 89% in assay [18]; 144% in assay [20]. In addition, the log(activity) stood at 0.41 in assay [2]; 0.46 in [3]; 0.79 in [7]; 0.9 in assay [8]; 0.36 in [13]; 0.3 in [15]. For the same compound, the pKb in assay [5], in assay [14] and in assay [17] was 4.4 each time. Also, the outcome in assay [6], in [9] and in assay [19] was inactive. Further, in assay [11], the EC50 turned out to be 5.1 µM. For the same compound, the outcome in assay [16] was Active.
